According to ChEMBL document CHEMBL1811821, “Cystic fibrosis: a new target for 4-Imidazo[2,1-b]thiazole-1,4-dihydropyridines” (J Med Chem, 2011):
The source made the active and inactive calls. No cut-off for these calls is given here.

Experiments:
[1] = test system: Cystic fibrosis transmembrane conductance regulator (Homo sapiens), P13569 [F508del]; experiment: Activity at CFTR F508 deletion mutant expressed in forskolin-stimulated FRT cells assessed as maximal increase in iodine influx measured as YFP quenching rate at 0.2 uM after 24 hrs by fluorescence assay; assay type: cell-based
In short: (§1)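 ΔF508-CFTR and halide-sensitive YFP coexpressed in FRT cells, held at 27 °C for 24 h for rescue, then stimulated 30–40 min with 20 μM forskolin with or without compound at 0.2, 2 and 20 μM. Fluorescence read before and after I– addition (100 mM final). Normalized decay fitted exponentially for maximal quenching rate; dose–response fitted with Hill equation for potency and maximal effect. Three independent determinations.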

[2] = test system: Cystic fibrosis transmembrane conductance regulator (Homo sapiens), P13569 [F508del]; experiment: Activity at CFTR F508 deletion mutant expressed in forskolin-stimulated FRT cells assessed as maximal increase in iodine influx measured as YFP quenching rate up to 20 uM after 24 hrs by fluorescence assay; assay type: cell-based; in short: as §1
[3] = Negative ionotropic activity in potassium depolarized guinea pig longitudinal smooth muscle assessed as inhibition of calcium-induced contraction; assay type: functional, Cavia porcellus
Cavia porcellus [4] = species: Cavia porcellus; experiment: Negative ionotropic activity in potassium depolarized guinea pig longitudinal smooth muscle assessed as inhibition of calcium-induced contraction at 10^-5 M; assay type: functional
[5] = Binding affinity to CFTR F508 deletion mutant expressed in forskolin-stimulated FRT cells assessed as increase in iodine influx measured as YFP quenching rate after 24 hrs by fluorescence assay; assay type: cell-based; in short: as §1
[6] = Ratio EC50 for nifedipine to compound for negative […] activity against potassium-induced contraction in left atrium of guinea pig; assay type: functional, Cavia porcellus, Cardiac atrium
[7] = test system: Cystic fibrosis transmembrane conductance regulator (Homo sapiens), P13569 [F508del]; experiment: Activity at CFTR F508 deletion mutant expressed in forskolin-stimulated FRT cells assessed as maximal increase in iodine influx measured as YFP quenching rate after 24 hrs by fluorescence assay; assay type: cell-based; in short: as §1
[8] = Bronchodilatory activity in guinea pig trachea assessed as inhibition of carbachol-induced contraction at 10^-4 M; assay type: functional; details: Cavia porcellus
[9] = Bronchodilatory activity in guinea pig trachea assessed as inhibition of carbachol-induced contraction; assay type: functional, tissue-based, Cavia porcellus
Cavia porcellus [10] = species: Cavia porcellus; experiment: Negative ionotropic activity in potassium depolarized guinea pig longitudinal smooth muscle assessed as inhibition of calcium-induced contraction at 10^-6 M; assay type: functional
Cavia porcellus [11] = species: Cavia porcellus; experiment: Negative ionotropic activity in potassium depolarized guinea pig longitudinal smooth muscle assessed as inhibition of calcium-induced contraction at 5 X 10^-8 M; assay type: functional
Cavia porcellus [12] = species: Cavia porcellus; experiment: Negative ionotropic activity in potassium depolarized guinea pig longitudinal smooth muscle assessed as inhibition of calcium-induced contraction at 5 X 10^-7 M; assay type: functional
[13] = Bronchodilatory activity in guinea pig trachea assessed as inhibition of carbachol-induced contraction at 10^-5 M; assay type: functional; details: Cavia porcellus
[14] = Negative chronotropic activity against potassium-induced contraction in guinea pig right atrium assessed as decrease atrial rate at 10^-5 M relative to control; assay type: functional; details: Cavia porcellus, Cardiac atrium
In short: (§2)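 Spontaneously beating isolated guinea pig right atrium, pretreatment rate 165–190 beats/min. Drugs added cumulatively. Decrease in atrial rate expressed as percent change from control, n = 7–8. […] Control versus treated tested at each concentration by Student's t-test, P < 0.05. Mean ± SEM.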

[15] = Negative ionotropic activity against potassium-induced contraction in guinea pig left atrium assessed as […] at 10^-6 M relative to control; assay type: functional; details: Cavia porcellus, Cardiac atrium
In short: (§3)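 Isolated guinea pig left atrium paced at 1 Hz. Drugs added cumulatively. Negative inotropic effect expressed as percent change from control, n = 5–6. […] Student's t-test against control at each concentration, P < 0.05. Mean ± SEM.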

Aorta [16] = experiment: Vasorelaxant activity in potassium depolarized guinea pig aortic strip assessed as inhibition of calcium-induced contraction at 10^-5 M; assay type: functional; details: Cavia porcellus
In short: (§4)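 Guinea pig aortic strips depolarized with 80 mM K+, with cumulative drug addition. Relaxation given as mean ± SEM. […] Student's t-test against control, P < 0.05.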

[17] = Negative ionotropic activity against potassium-induced contraction in guinea pig left atrium assessed as decrease in developed tension; details: Cavia porcellus, Cardiac atrium
[18] = Negative ionotropic activity against potassium-induced contraction in guinea pig left atrium assessed as […] at 10^-5 M relative to control; assay type: functional; details: Cavia porcellus, Cardiac atrium; in short: as §3
[19] = Negative chronotropic activity against potassium-induced contraction in guinea pig right atrium assessed as decrease atrial rate; assay type: functional, tissue-based; details: Cavia porcellus, Cardiac atrium; in short: as §2
[20] = Negative ionotropic activity against potassium-induced contraction in guinea pig left atrium assessed as […] at 10^-4 M relative to control; assay type: functional; details: Cavia porcellus, Cardiac atrium; in short: as §3
Aorta [21] = experiment: Vasorelaxant activity in potassium depolarized guinea pig aortic strip assessed as inhibition of calcium-induced contraction at 10^-6 M; assay type: functional; details: Cavia porcellus; in short: as §4
[22] = Negative chronotropic activity against potassium-induced contraction in guinea pig right atrium assessed as decrease atrial rate at 10^-4 M relative to control; assay type: functional; details: Cavia porcellus, Cardiac atrium; in short: as §2
Cavia porcellus [23] = species: Cavia porcellus; experiment: Negative ionotropic activity in potassium depolarized guinea pig longitudinal smooth muscle assessed as inhibition of calcium-induced contraction at 5 X 10^-5 M; assay type: functional
[24] = Ratio EC50 for negative chronotropic activity against potassium-induced contraction in guinea pig right atrium to EC50 for negative […] activity against potassium-induced contraction in guinea pig left atrium; assay type: functional, Cavia porcellus, Cardiac atrium
Aorta [25] = experiment: Vasorelaxant activity in potassium depolarized guinea pig aortic strip assessed as inhibition of calcium-induced contraction at 10^-4 M; assay type: functional; details: Cavia porcellus; in short: as §4

Cystic fibrosis transmembrane conductance regulator (Homo sapiens), P13569 [F508del], sequence (P13569 as listed by the source): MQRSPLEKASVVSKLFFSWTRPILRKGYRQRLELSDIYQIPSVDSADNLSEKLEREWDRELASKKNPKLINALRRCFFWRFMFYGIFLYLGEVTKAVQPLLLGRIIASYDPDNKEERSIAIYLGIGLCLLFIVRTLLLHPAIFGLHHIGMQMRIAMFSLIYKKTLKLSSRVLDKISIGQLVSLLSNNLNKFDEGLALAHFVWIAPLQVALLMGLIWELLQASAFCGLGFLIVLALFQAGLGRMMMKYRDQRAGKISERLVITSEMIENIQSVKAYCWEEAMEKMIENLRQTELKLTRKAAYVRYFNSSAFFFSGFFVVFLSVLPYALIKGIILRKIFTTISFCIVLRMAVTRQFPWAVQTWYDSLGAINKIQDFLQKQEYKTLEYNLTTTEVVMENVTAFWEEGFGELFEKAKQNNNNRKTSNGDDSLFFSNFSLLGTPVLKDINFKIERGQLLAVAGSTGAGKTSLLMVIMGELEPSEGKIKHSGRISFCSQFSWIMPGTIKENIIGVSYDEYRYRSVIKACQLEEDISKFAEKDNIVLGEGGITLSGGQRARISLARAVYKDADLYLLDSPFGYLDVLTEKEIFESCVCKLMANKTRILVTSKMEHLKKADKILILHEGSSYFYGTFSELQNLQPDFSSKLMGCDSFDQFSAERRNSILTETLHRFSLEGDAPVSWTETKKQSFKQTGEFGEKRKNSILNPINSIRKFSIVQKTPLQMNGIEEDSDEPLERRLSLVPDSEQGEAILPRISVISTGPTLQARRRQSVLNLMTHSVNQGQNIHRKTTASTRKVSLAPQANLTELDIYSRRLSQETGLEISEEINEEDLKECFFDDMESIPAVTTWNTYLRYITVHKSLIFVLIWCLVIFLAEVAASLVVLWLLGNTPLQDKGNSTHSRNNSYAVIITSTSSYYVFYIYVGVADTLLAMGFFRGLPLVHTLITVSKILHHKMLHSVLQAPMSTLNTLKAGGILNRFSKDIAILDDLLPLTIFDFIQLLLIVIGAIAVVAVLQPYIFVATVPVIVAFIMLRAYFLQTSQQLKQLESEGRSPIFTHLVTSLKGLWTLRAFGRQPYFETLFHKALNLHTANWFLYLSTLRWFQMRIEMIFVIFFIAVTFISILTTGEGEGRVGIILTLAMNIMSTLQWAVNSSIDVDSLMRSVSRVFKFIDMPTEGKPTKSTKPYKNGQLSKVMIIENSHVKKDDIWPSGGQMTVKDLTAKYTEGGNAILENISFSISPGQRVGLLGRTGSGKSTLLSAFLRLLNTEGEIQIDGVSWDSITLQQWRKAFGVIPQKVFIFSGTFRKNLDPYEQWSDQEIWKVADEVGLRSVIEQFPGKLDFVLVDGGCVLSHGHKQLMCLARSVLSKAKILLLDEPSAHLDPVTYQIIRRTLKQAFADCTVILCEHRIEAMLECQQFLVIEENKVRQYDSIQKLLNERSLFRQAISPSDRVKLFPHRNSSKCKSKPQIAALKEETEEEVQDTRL

SMILES | Activity [1] | Activity [2] | IC50 [3] | Emax [7] | Kd [5] | further results
COC(=O)C1=C(C)NC(C)=C(C(=O)OC)C1c1c(Cl)nc2sc(Cl)cn12 | inactive |  | 680 nM | 60 ms-1 | 6800 nM | Ratio EC50 [6]: 2.6; inhibition at 100 µM [8]: 87%; IC50 [9]: 3660 nM; inhibition (Cavia porcellus [10]): 60%
COC(=O)C1=C(C)NC(C)=C(C(=O)OC)C1c1c(Cl)nc2sc(C)c(C)n12 | inactive |  | 320 nM | 60 ms-1 | 10900 nM | inhibition (Cavia porcellus [10]): 78%
COC(=O)C1=C(C)NC(C)=C(C(=O)OC)C1c1c(-c2cc(OC)c([N+](=O)[O-])cc2OC)nc2sc(Cl)cn12 | inactive | inactive | 74 nM |  |  | inhibition at 100 µM [8]: 35%; inhibition (Cavia porcellus [12]): 92%
COC(=O)C1=C(C)NC(C)=C(C(=O)OC)C1c1c(C)nc2sc(C)cn12 | inactive | inactive | 8830 nM |  |  | inhibition at 10 µM [13]: 27%; inhibition (Cavia porcellus [4]): 70%
COC(=O)C1=C(C)NC(C)=C(C(=O)OC)C1c1c(Cl)nc2scc(C)n12 | inactive |  | 510 nM | 60 ms-1 | 21400 nM | Ratio EC50 [6]: 2.6
C=CCOC(=O)C1=C(C)NC(C)=C(C(=O)OCC=C)C1/C=C/c1ccccc1OC |  |  | 940 nM | 59 ms-1 | 400 nM | inhibition at 10 µM [14]: 6%; inhibition at 10 µM [13]: 29%; inhibition at 1 µM [15]: 83%; inhibition at 10 µM (Aorta [16]): 1%; EC50 [17]: 34 nM; inhibition (Cavia porcellus [4]): 68%
CCOC(=O)C1=C(C)NC(C)=C(C(=O)OCC)C1c1c(-c2ccccc2)nc2sc(C)cn12 | inactive |  | 250 nM | 60 ms-1 | 14800 nM | inhibition at 10 µM [14]: 84%; inhibition at 10 µM [18]: 44%; inhibition at 10 µM (Aorta [16]): 5%; EC50 [19]: 7150 nM; inhibition (Cavia porcellus [10]): 83%
COC(=O)C1=C(C)NC(C)=C(C(=O)OC)C1c1c(-c2cc(OC)c(OC)c(OC)c2)nc2sc(Cl)cn12 | inactive | inactive |  |  |  | 
C=CCOC(=O)C1=C(C)NC(C)=C(C(=O)OCC=C)C1c1c(-c2ccc(OC(F)(F)F)cc2)nc2sccn12 | inactive |  | 5.3 nM | 60 ms-1 | 4800 nM | inhibition at 100 µM [20]: 88%; inhibition at 1 µM (Aorta [21]): 31%; inhibition at 10 µM [13]: 38%; inhibition at 100 µM [22]: 77%; inhibition (Cavia porcellus [11]): 90%; EC50 [19]: 1970 nM; EC50 [17]: 730 nM
COC(=O)C1=C(C)NC(C)=C(C(=O)OC)C1c1c(Cl)nc2sc(C)cn12 | inactive | inactive |  |  |  | 
CCOC(=O)C1=C(C)NC(C)=C(C(=O)OCC)C1c1c(-c2ccc(Cl)c(Cl)c2Cl)nc2sccn12 | inactive |  | 38 nM | 46 ms-1 | 3200 nM | inhibition at 10 µM [14]: 92%; inhibition at 10 µM [13]: 40%; inhibition at 1 µM [15]: 90%; inhibition at 100 µM (Aorta [25]): 17%; EC50 [19]: 610 nM; EC50 [17]: 430 nM; inhibition (Cavia porcellus [10]): 77%
COC(=O)C1=C(C)NC(C)=C(C(=O)OC)C1c1c(C)nc2sc(Cl)cn12 | inactive |  | 550 nM | 60 ms-1 | 42900 nM | Ratio EC50 [6]: 2.6

Second part, led by results:

Activity [1] | Activity [2] | IC50 [3] | Emax [7] | SMILES | Kd [5] | further results
inactive | inactive | 2160 nM |  | CCc1cn2c(C3C(C(=O)OC)=C(C)NC(C)=C3C(=O)OC)c(-c3cc(OC)ccc3OC)nc2s1 |  | inhibition (Cavia porcellus [4]): 92%
inactive |  | 18 nM | 64 ms-1 | COC(=O)C1=C(C)NC(C)=C(C(=O)OC)C1c1c(-c2cccc(OC(F)(F)F)c2)nc2sccn12 | 1400 nM | inhibition (Cavia porcellus [11]): 76%; IC50 [9]: 58 nM
inactive | inactive | 860 nM |  | COC(=O)C1=C(C)NC(C)=C(C(=O)OC)C1c1c(-c2ccccc2OC)nc2sccn12 |  | 
inactive | inactive |  |  | COC(=O)C1=C(C)NC(C)=C(C(=O)OC)C1c1c(-c2ccccc2OC(F)(F)F)nc2sccn12 |  | inhibition at 10 µM [13]: 47%
inactive | inactive | 11400 nM |  | COC(=O)C1=C(C)NC(C)=C(C(=O)OC)C1c1c(-c2cc(OC)c(OC)cc2[N+](=O)[O-])nc2sccn12 |  | inhibition (Cavia porcellus [23]): 86%; Ratio EC50 [24]: 9
inactive |  |  | 60 ms-1 | COC(=O)C1=C(C)NC(C)=C(C(=O)OC)C1c1c(-c2cccc(OC)c2)nc2sccn12 | 34200 nM | 
inactive | inactive | 450 nM |  | COC(=O)C1=C(C)NC(C)=C(C(=O)OC)C1c1c(-c2ccc(OC)c(OC)c2)nc2sccn12 |  | inhibition (Cavia porcellus [10]): 90%
inactive | inactive | 4890 nM |  | COC(=O)C1=C(C)NC(C)=C(C(=O)OC)C1c1c(-c2cc(OC)ccc2OC)nc2sc(C)cn12 |  | inhibition (Cavia porcellus [4]): 74%
inactive | inactive | 1140 nM |  | COC(=O)C1=C(C)NC(C)=C(C(=O)OC)C1c1c(-c2cc(OC)ccc2OC)nc2sc(Cl)cn12 |  | inhibition (Cavia porcellus [23]): 91%
inactive | inactive |  |  | COC(=O)C1=C(C)NC(C)=C(C(=O)OC)C1c1c(-c2c(OC)ccc(OC)c2[N+](=O)[O-])nc2sccn12 |  | 
inactive | inactive | 260 nM |  | COC(=O)C1=C(C)NC(C)=C(C(=O)OC)C1c1c(-c2ccccc2)nc2n1CCS2 |  | Ratio EC50 [24]: 22; inhibition at 100 µM [20]: 78%; inhibition at 100 µM (Aorta [25]): 46%; inhibition at 100 µM [22]: 90%; EC50 [19]: 8630 nM; EC50 [17]: 390 nM; inhibition (Cavia porcellus [10]): 80%
